In ChEMBL document CHEMBL1781980, “Structure-activity relationship studies to probe the phosphoprotein binding site on the carboxy terminal domains of the breast cancer susceptibility gene 1” (J Med Chem, 2011):
Active and inactive are the calls of the source. The calls are words filed in the database; no cut-off is given here. Non-standard residues stand in square brackets, D forms with d. Residues, ends and D or L forms follow the SMILES beside them. pS = N[C@@H](COP(=O)(O)O)C(=O)O

Tests used:
[1] = biological target: T1, Breast cancer type 1 susceptibility protein (Homo sapiens, UniProt P38398); test: Binding affinity to BRCA1 by isothermal titration calorimetric assay
Summary of the method: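 Direct ITC titration at 25°C. Protein dialyzed three times (2 h each) into 50mM KH2PO4 pH = 7.2; final dialysate used for reference cell and to dissolve peptides. Peptides (100 – 400 μM) in syringe, protein (10 – 20 μM) in cell; 3 μL first injection then 29 × 10 μL every 3 minutes, stirred at 307 rpm. Peptide-into-buffer dilution curves collected; Kd and ΔG, ΔH, ΔS derived.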

[2] = biological target: T1, Breast cancer type 1 susceptibility protein; test: Inhibition of BRCA1 by fluorescence polarization assay
Summary of the method: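 Competitive fluorescence polarization assay. Peptides titrated into a mixture of BRCT protein (1000 nM) and fluorescently labeled tetrapeptide (100 nM). Polarization and fluorescence read on a plate reader. IC50 values obtained by non-linear least square fitting.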
Target sequence in this assay (P38398 whole entry): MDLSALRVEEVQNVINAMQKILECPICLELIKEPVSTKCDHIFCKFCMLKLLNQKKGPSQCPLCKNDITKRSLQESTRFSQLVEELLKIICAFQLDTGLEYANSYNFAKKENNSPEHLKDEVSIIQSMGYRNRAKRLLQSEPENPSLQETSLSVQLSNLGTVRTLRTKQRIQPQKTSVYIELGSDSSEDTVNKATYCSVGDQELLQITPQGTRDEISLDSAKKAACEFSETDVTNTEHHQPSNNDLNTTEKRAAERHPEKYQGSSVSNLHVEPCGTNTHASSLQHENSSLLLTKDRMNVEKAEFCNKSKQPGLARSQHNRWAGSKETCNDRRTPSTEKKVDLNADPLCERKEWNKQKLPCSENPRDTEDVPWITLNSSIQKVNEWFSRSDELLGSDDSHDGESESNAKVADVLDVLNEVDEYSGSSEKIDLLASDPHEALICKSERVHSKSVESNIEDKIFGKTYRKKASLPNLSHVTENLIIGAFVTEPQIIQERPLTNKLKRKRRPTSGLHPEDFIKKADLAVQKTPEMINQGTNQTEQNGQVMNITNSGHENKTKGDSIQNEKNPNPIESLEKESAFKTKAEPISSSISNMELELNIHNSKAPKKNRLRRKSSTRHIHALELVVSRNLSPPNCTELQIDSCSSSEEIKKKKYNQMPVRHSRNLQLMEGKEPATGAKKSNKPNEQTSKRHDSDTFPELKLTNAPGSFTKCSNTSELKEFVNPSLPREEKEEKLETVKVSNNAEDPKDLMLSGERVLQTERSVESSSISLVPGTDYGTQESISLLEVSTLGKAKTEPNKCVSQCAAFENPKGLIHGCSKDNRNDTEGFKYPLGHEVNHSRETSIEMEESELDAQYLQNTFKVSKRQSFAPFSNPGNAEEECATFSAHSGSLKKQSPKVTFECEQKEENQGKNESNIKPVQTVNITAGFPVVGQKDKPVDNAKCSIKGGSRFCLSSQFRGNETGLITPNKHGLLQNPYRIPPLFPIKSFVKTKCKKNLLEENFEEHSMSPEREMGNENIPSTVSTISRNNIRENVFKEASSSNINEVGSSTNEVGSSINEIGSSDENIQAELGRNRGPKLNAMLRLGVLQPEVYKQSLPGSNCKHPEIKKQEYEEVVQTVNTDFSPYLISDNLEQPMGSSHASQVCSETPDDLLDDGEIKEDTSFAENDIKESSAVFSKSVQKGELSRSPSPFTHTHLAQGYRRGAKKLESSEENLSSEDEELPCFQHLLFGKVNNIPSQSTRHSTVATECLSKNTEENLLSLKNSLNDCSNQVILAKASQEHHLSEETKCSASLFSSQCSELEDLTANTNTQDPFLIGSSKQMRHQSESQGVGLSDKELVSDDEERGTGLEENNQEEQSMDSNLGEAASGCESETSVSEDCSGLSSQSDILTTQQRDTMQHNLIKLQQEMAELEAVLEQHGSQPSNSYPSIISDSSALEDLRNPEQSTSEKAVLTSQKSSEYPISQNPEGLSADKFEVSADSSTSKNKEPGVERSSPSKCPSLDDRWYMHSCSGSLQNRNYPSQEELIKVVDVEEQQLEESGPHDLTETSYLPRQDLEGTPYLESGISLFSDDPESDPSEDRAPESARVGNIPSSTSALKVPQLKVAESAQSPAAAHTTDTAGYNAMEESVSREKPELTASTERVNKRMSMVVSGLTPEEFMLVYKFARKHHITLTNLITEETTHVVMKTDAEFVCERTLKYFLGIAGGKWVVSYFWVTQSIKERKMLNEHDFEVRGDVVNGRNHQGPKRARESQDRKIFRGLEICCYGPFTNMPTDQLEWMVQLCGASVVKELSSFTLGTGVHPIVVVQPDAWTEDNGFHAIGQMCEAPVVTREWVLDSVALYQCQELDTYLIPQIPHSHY

SMILES | Activity [1] | Kd [1] | other results
CC(=O)N[C@@H](CCC(=O)O)C(=O)N1CCC[C@H]1C(=O)N[C@H](C(=O)N[C@@H](Cc1ccccc1)C(N)=O)[C@@H](C)O (Ac-EPTF-NH2) | – | – | IC50 [2]: > 250 µM
CC(=O)N[C@@H](CO)C(=O)N[C@@H](CCCNC(=N)N)C(=O)N[C@@H](CO)C(=O)N[C@H](C(=O)N[C@@H](COP(=O)(O)O)C(=O)N1CCC[C@H]1C(=O)N[C@H](C(=O)N[C@@H](Cc1ccccc1)C(=O)N[C@@H](CC(N)=O)C(=O)N[C@@H](CCCCN)C(N)=O)[C@@H](C)O)[C@@H](C)O | – | 440 nM | –
CC[C@H](C)[C@H](N)C(=O)N[C@@H](CO)C(=O)N[C@@H](CCCNC(=N)N)C(=O)N[C@@H](CO)C(=O)N[C@H](C(=O)N[C@@H](COP(=O)(O)O)C(=O)N1CCC[C@H]1C(=O)N[C@H](C(=O)N[C@@H](Cc1ccccc1)C(=O)N[C@@H](CC(N)=O)C(=O)N[C@@H](CCCCN)C(=O)N[C@@H](CCC(N)=O)C(=O)N[C@H](C(=O)O)[C@@H](C)O)[C@@H](C)O)[C@@H](C)O | – | 410 nM | –
CC(=O)N[C@@H](COP(=O)(O)O)C(=O)N1CCC[C@H]1C(=O)N[C@H](C(=O)N[C@@H](Cc1ccccc1)C(=O)O)C(C)C (Ac-[pS]PVF-OH) | Active | – | –

Further lines, with some results ahead:

Activity [1] | Kd [1] | SMILES | other results
Active | – | CC(=O)N[C@@H](COP(=O)(O)O)C(=O)N1CCC[C@H]1C(=O)N[C@H](C(=O)N[C@@H](Cc1ccccc1)C(N)=O)[C@@H](C)O (Ac-[pS]PTF-NH2) | –
Active | – | CC(=O)N[C@@H](COP(=O)(O)O)C(=O)N1CCC[C@H]1C(=O)N[C@H](C(=O)N[C@@H](Cc1ccccc1)C(N)=O)C(C)C (Ac-[pS]PVF-NH2) | –
